Assay results taken from ChEMBL document CHEMBL4393666, “Synthesis and Anti-HCV Activities of 4'-Fluoro-2'-Substituted Uridine Triphosphates and Nucleotide Prodrugs: Discovery of 4'-Fluoro-2'- C-methyluridine 5'-Phosphoramidate Prodrug (AL-335) for the Treatment of Hepatitis C Infection” (J Med Chem, 2019).

Key:
[1] = Cytotoxicity against human HuH7 cells infected with HCV con1 subgenomic replicon assessed as reduction in cell viability measured after 3 days by CellTiter-blue cell viability assay; assay type: cell-based, Huh-7
Method in brief: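 Con1 replicon Huh-7 cells treated as for the replicon assay (DMEM, 2% FBS, 0.5% DMSO, no G418, 37°C) for 3 days. Viability by CellTiter-Blue; CC50 by curve fitting.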

Hepatitis C virus = assay: Antiviral activity against HCV con1 subgenomic replicon infected in human HuH7 cells assessed as reduction in viral RNA replication by qRT-PCR analysis; assay type: functional, organism-based, Hepacivirus hominis; conditions: isolate Con1, Huh-7
Method in brief: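 Con1 subgenomic replicon Huh-7 cells (neomycin selection, kept in DMEM/10% FBS with 0.25 mg/ml G418) treated with compounds in DMEM, 2% FBS, 0.5% DMSO, no G418, at 37°C. Total RNA extracted; HCV RNA copy number by multiplex Taqman QRT-PCR. EC50/EC90 by 4-parameter curve fit; EC50 is the mean of ≥2 independent runs.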

[2] = molecular target: RNA-directed RNA polymerase (Hepacivirus hominis, UniProt O39930); assay: Inhibition of HCV NS5B RNA-dependent RNA polymerase activity assessed as reduction in radiolabeled-CTP incorporation into RNA using cIRES template measured after 2 hrs by microscintillation counting method
RNA-directed RNA polymerase, sequence (O39930 whole entry): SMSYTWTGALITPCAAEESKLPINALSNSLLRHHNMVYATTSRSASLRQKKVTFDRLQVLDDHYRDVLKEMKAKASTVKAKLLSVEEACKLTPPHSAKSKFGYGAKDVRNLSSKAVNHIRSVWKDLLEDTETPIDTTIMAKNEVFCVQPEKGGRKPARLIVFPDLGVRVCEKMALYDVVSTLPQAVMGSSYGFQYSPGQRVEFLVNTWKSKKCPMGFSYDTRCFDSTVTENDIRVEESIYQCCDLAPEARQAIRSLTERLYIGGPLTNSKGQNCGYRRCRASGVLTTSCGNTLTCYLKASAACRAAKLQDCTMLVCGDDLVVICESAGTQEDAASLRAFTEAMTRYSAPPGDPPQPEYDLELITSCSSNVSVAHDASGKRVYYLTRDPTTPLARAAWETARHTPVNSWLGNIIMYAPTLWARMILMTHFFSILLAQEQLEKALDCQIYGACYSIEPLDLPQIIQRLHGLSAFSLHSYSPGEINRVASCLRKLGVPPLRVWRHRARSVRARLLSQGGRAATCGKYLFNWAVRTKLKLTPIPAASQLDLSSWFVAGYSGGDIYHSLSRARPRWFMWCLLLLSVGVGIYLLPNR

Row | EC50 (Hepatitis C virus) [nM] | IC50 [2] [nM] | SMILES | CC50 at 72 h [1] [nM]
1 | 70 | – | C#C[C@]1(O)[C@H](n2ccc(=O)[nH]c2=O)O[C@](F)(COP(=O)(N[C@@H](C)C(=O)OC2CCCCC2)Oc2ccccc2)[C@H]1O (stereo partly drawn) | > 100000
2 | – | 6400 | C=C[C@]1(O)[C@H](n2ccc(=O)[nH]c2=O)O[C@](F)(COP(=O)(O)OP(=O)(O)OP(=O)(O)O)[C@H]1O | –
3 | 7500 | – | CCOC(=O)[C@H](C)NP(=O)(N[C@@H](C)C(=O)OCC)OC[C@@]1(F)O[C@@H](n2ccc(=O)[nH]c2=O)[C@](C)(O)[C@@H]1O | > 100000
4 | – | 84000 | CC[C@]1(O)[C@H](n2ccc(=O)[nH]c2=O)O[C@](F)(COP(=O)(O)OP(=O)(O)OP(=O)(O)O)[C@H]1O | –
5 | – | 340 | C#C[C@]1(F)[C@H](n2ccc(=O)[nH]c2=O)O[C@](F)(COP(=O)(O)OP(=O)(O)OP(=O)(O)O)[C@H]1O | –
6 | – | 27 | C#C[C@@]1(O)[C@H](O)[C@@H](COP(=O)(O)OP(=O)(O)OP(=O)(O)O)O[C@H]1n1ccc(=O)[nH]c1=O | –
7 | – | 280 | O=c1ccn([C@@H]2O[C@H](COP(=O)(O)OP(=O)(O)OP(=O)(O)O)[C@@H](O)[C@]2(O)CF)c(=O)[nH]1 | –
8 | – | 330 | C#C[C@@]1(F)[C@H](O)[C@@H](COP(=O)(O)OP(=O)(O)OP(=O)(O)O)O[C@H]1n1ccc(=O)[nH]c1=O | –
9 | – | 150 | O=c1ccn([C@@H]2O[C@](F)(COP(=O)(O)OP(=O)(O)OP(=O)(O)O)[C@@H](O)[C@]2(O)CF)c(=O)[nH]1 | –
10 | – | 39 | C#C[C@]1(O)[C@H](n2ccc(=O)[nH]c2=O)O[C@](F)(COP(=O)(O)OP(=O)(O)OP(=O)(O)O)[C@H]1O | –

Further lines, the molecule ahead of its results:

Row | SMILES | EC50 (Hepatitis C virus) [nM] | IC50 [2] [nM] | CC50 at 72 h [1] [nM]
11 | C=C[C@]1(O)[C@H](n2ccc(=O)[nH]c2=O)O[C@](F)(COP(=O)(N[C@@H](C)C(=O)OC(C)C)Oc2ccccc2)[C@H]1O (stereo partly drawn) | 8300 | – | > 100000
12 | C[C@H](NP(=O)(OC[C@@]1(F)O[C@@H](n2ccc(=O)[nH]c2=O)[C@](C)(O)[C@@H]1O)Oc1ccccc1)C(=O)OC1CCCCC1 (stereo partly drawn) | 40 | – | 84000
13 | CC(C)OC(=O)[C@H](C)NP(=O)(OC[C@@]1(F)O[C@@H](n2ccc(=O)[nH]c2=O)[C@](C)(F)[C@@H]1O)Oc1ccccc1 (stereo partly drawn) | 310 | – | > 100000
14 | CC[C@]1(O)[C@H](n2ccc(=O)[nH]c2=O)O[C@](F)(COP(=O)(N[C@@H](C)C(=O)OC(C)C)Oc2ccccc2)[C@H]1O (stereo partly drawn) | 43000 | – | > 100000
15 | CC(C)OC(=O)[C@H](C)NP(=O)(OC[C@@]1(F)O[C@@H](n2ccc(=O)[nH]c2=O)[C@](C)(Cl)[C@@H]1O)Oc1ccccc1 (stereo partly drawn) | 100 | – | > 100000
16 | CC(C)OC(=O)[C@H](C)NP(=O)(OC[C@H]1O[C@@H](n2ccc(=O)[nH]c2=O)[C@](C)(Cl)[C@@H]1O)Oc1ccccc1 (stereo partly drawn) | 120 | – | > 100000
17 | CC(C)OC(=O)[C@H](C)NP(=O)(OC[C@H]1O[C@@H](n2ccc(=O)[nH]c2=O)[C@](C)(F)[C@@H]1O)Oc1ccccc1 (stereo partly drawn) | 220 | – | > 100000
18 | CC(C)OC(=O)[C@H](C)NP(=O)(OC[C@@]1(F)O[C@@H](n2ccc(=O)[nH]c2=O)[C@](C)(O)[C@@H]1O)Oc1ccc(Cl)cc1 (stereo partly drawn) | 80 | – | > 100000
19 | CC(C)OC(=O)[C@H](C)NP(=O)(OC[C@@]1(F)O[C@@H](n2ccc(=O)[nH]c2=O)[C@](C)(O)[C@@H]1O)Oc1cccc2ccccc12 (stereo partly drawn) | 20 | – | > 85000
20 | CC(C)OC(=O)[C@H](C)N[P@@](=O)(OC[C@@]1(F)O[C@@H](n2ccc(=O)[nH]c2=O)[C@](C)(O)[C@@H]1O)Oc1ccccc1 | 940 | – | > 100000
21 | C[C@H](NP(=O)(OC[C@@]1(F)O[C@@H](n2ccc(=O)[nH]c2=O)[C@](C)(O)[C@@H]1O)Oc1ccccc1)C(=O)OCC(C)(C)C (stereo partly drawn) | 40 | – | > 100000
22 | CC(C)OC(=O)[C@H](C)NP(=O)(OC[C@@]1(F)O[C@@H](n2ccc(=O)[nH]c2=O)[C@@](F)(Cl)[C@@H]1O)Oc1ccccc1 (stereo partly drawn) | 45 | – | > 100000
23 | CC(C)OC(=O)[C@H](C)NP(=O)(N[C@@H](C)C(=O)OC(C)C)OC[C@@]1(F)O[C@@H](n2ccc(=O)[nH]c2=O)[C@](C)(O)[C@@H]1O | 6600 | – | > 100000
